In ChEMBL document CHEMBL5380865, “Linearization of the Brevicidine and Laterocidine Lipopeptides Yields Analogues That Retain Full Antibacterial Activity” (J Med Chem, 2023):
≈ marks a conversion by molar mass, not a printed value. Where a SMILES comes first, the peptide text is derived from it. [ ]: non-standard residue; d: D form. The star is where a group is joined. ξ: configuration not given here. Octanoyl(7-Me) = CC(C)CCCCCC(=O)*; Hexanoyl(4ξ-Me) = CCC(C)CCC(=O)*; dOrn = NCCC[C@@H](N)C(=O)O; Orn = NCCC[C@H](N)C(=O)O; Dap = NC[C@H](N)C(=O)O

Legend:
[1] = test system: Escherichia coli; assay: Antibacterial activity Escherichia coli ATCC 25922 assessed as inhibition of visible bacterial growth incubated for 18 hrs by microbroth dilution assay; type: functional
Method in brief: (§1)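 CLSI broth microdilution. Strains streaked from glycerol stocks onto blood agar (16 h, 37 °C); single colonies grown in TSB at 37 °C, 220 rpm, to OD600 about 0.5. Diluted in MHB to 2 × 10^5 CFU/mL and mixed 1:1 with compounds serially diluted in MHB from DMSO stocks (colistin from water stocks), polypropylene plates. Sealed, 18 h at 37 °C, 600 rpm. MIC taken as lowest concentration preventing visible growth, three technical replicates.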

[2] = test system: Klebsiella pneumoniae; assay: Antibacterial activity Klebsiella pneumoniae ATCC 13883 assessed as inhibition of visible bacterial growth incubated for 18 hrs by microbroth dilution assay; type: functional; method in brief: as §1
[3] = test system: Acinetobacter baumannii; assay: Antibacterial activity Acinetobacter baumannii ATCC 17961 assessed as inhibition of visible bacterial growth incubated for 18 hrs by microbroth dilution assay; type: functional; method in brief: as §1
[4] = test system: Pseudomonas aeruginosa; assay: Antibacterial activity Pseudomonas aeruginosa PAO1 assessed as inhibition of visible bacterial growth incubated for 18 hrs by microbroth dilution assay; type: functional
Method in brief: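 CLSI broth microdilution. Colonies from blood agar (16 h, 37 °C) grown in TSB at 37 °C, 220 rpm, to OD600 about 0.5, then diluted in MHB to 2 × 10^5 CFU/mL. Added to DMSO-stock compounds serially diluted in MHB in polypropylene plates. Sealed, 18 h at 37 °C, 600 rpm. MIC = lowest concentration with no visible growth; three technical replicates.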

[5] = test system: Staphylococcus aureus; assay: Antibacterial activity Staphylococcus aureus USA300 assessed as inhibition of visible bacterial growth incubated for 18 hrs by microbroth dilution assay; type: functional; method in brief: as §1
[6] = test system: Escherichia coli; assay: Antibacterial activity Escherichia coli MCR-1 assessed as inhibition of visible bacterial growth incubated for 18 hrs by microbroth dilution assay; type: functional
Method in brief: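 Colistin-resistant E. coli 25922 carrying MCR-1, grown from glycerol stock in kanamycin-supplemented TSB for 16 h at 37 °C, 220 rpm. Diluted 100-fold in kanamycin-supplemented TSB and grown to OD600 about 0.5, then diluted in MHB to 2 × 10^5 CFU/mL. Combined 1:1 with MHB serial dilutions of compounds. Sealed, 18 h at 37 °C, 600 rpm; lowest concentration without visible growth, triplicate technical replicates.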

[7] = Hemolytic activity in sheep red blood cell assessed as hemolysis at 1 to 128 ug/ml incubated for 1 hrs relative to control; type: toxicity, cell-based, Ovis aries, Erythrocyte; details: sheep red blood cells (erythrocytes), at 1 to 128 µg/mL, dose 1-128 µg/ml, read-out: Activity
Method in brief: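 Defibrinated sheep erythrocytes washed five times in PBS with 0.002% Tween20 and normalized so the Triton control reads 2.5–3.0 at 415 nm. Mixed 1:1 with compound serial dilutions (128–1 μg/mL) and incubated 1 h at 37 °C, 500 rpm. Supernatant A415 is background-corrected with buffer and expressed as percent of 0.1% Triton X-100 (final). Run in triplicate.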

Row | Compound | MIC [1] | MIC [2] | MIC [3] | MIC [4] | MIC [5] | MIC [6] | hemolysis at 1 h [7]
1 | CCC(C)CCC(=O)N[C@H](C)C(=O)N[C@H](Cc1ccc(O)cc1)C(=O)N[C@H](Cc1c[nH]c2ccccc12)C(=O)N[C@H](CCCN)C(=O)N[C@@H](CCCN)C(=O)NCC(=O)N[C@H](CCCN)C(=O)N[C@@H](Cc1c[nH]c2ccccc12)C(=O)N[C@H](C(=O)N[C@H](C(=O)NCC(=O)N[C@@H](CO)C(N)=O)[C@@H](C)CC)[C@@H](C)O (stereo partly specified) ({Hexanoyl(4ξ-Me)}-[dA][dY][dW][dOrn][Orn]G[dOrn]WTIGS-NH2) | 16 µg/mL (≈ 10.7 µM) | 16 µg/mL (≈ 10.7 µM) | 8 µg/mL (≈ 5.36 µM) | 8 µg/mL (≈ 5.36 µM) | > 32 µg/mL | 16 µg/mL (≈ 10.7 µM) | –
2 | CCC(C)CCC(=O)N[C@H](CC(N)=O)C(=O)N[C@H](C)C(=O)N[C@H](Cc1c[nH]c2ccccc12)C(=O)N[C@H](CCCN)C(=O)N[C@@H](CCCN)C(=O)NCC(=O)N[C@H](CCCN)C(=O)N[C@@H](Cc1c[nH]c2ccccc12)C(=O)N[C@H](C(=O)N[C@H](C(=O)NCC(=O)N[C@@H](CO)C(N)=O)[C@@H](C)CC)[C@@H](C)O (stereo partly specified) ({Hexanoyl(4ξ-Me)}-[dN][dA][dW][dOrn][Orn]G[dOrn]WTIGS-NH2) | > 32 µg/mL | > 32 µg/mL | > 32 µg/mL | 16 µg/mL (≈ 11.1 µM) | > 32 µg/mL | > 32 µg/mL | –
3 | CCC(C)CCC(=O)N[C@H](CC(N)=O)C(=O)N[C@H](Cc1ccc(O)cc1)C(=O)N[C@H](C)C(=O)N[C@H](CCCN)C(=O)N[C@@H](CCCN)C(=O)NCC(=O)N[C@H](CCCN)C(=O)N[C@@H](Cc1c[nH]c2ccccc12)C(=O)N[C@H](C(=O)N[C@H](C(=O)NCC(=O)N[C@@H](CO)C(N)=O)[C@@H](C)CC)[C@@H](C)O (stereo partly specified) ({Hexanoyl(4ξ-Me)}-[dN][dY][dA][dOrn][Orn]G[dOrn]WTIGS-NH2) | > 32 µg/mL | > 32 µg/mL | > 32 µg/mL | 32 µg/mL (≈ 22.5 µM) | > 32 µg/mL | > 32 µg/mL | –
4 | CCC(C)CCC(=O)N[C@H](CC(N)=O)C(=O)N[C@H](Cc1ccc(O)cc1)C(=O)N[C@H](Cc1c[nH]c2ccccc12)C(=O)N[C@H](CCCN)C(=O)N[C@@H](C)C(=O)NCC(=O)N[C@H](CCCN)C(=O)N[C@@H](Cc1c[nH]c2ccccc12)C(=O)N[C@H](C(=O)N[C@H](C(=O)NCC(=O)N[C@@H](CO)C(N)=O)[C@@H](C)CC)[C@@H](C)O (stereo partly specified) ({Hexanoyl(4ξ-Me)}-[dN][dY][dW][dOrn]AG[dOrn]WTIGS-NH2) | > 32 µg/mL | > 32 µg/mL | > 32 µg/mL | 32 µg/mL (≈ 21.4 µM) | > 32 µg/mL | > 32 µg/mL | –
5 | CCC(C)CCC(=O)N[C@H](CC(N)=O)C(=O)N[C@H](Cc1ccc(O)cc1)C(=O)N[C@H](Cc1c[nH]c2ccccc12)C(=O)N[C@H](CCCN)C(=O)N[C@@H](CCCN)C(=O)N[C@@H](C)C(=O)N[C@H](CCCN)C(=O)N[C@@H](Cc1c[nH]c2ccccc12)C(=O)N[C@H](C(=O)N[C@H](C(=O)NCC(=O)N[C@@H](CO)C(N)=O)[C@@H](C)CC)[C@@H](C)O (stereo partly specified) ({Hexanoyl(4ξ-Me)}-[dN][dY][dW][dOrn][Orn]A[dOrn]WTIGS-NH2) | 32 µg/mL (≈ 20.6 µM) | > 32 µg/mL | 32 µg/mL (≈ 20.6 µM) | 32 µg/mL (≈ 20.6 µM) | > 32 µg/mL | 32 µg/mL (≈ 20.6 µM) | –
6 | CCC(C)CCC(=O)N[C@H](CC(N)=O)C(=O)N[C@H](Cc1ccc(O)cc1)C(=O)N[C@H](Cc1c[nH]c2ccccc12)C(=O)N[C@H](CCCN)C(=O)N[C@@H](CCCN)C(=O)NCC(=O)N[C@H](C)C(=O)N[C@@H](Cc1c[nH]c2ccccc12)C(=O)N[C@H](C(=O)N[C@H](C(=O)NCC(=O)N[C@@H](CO)C(N)=O)[C@@H](C)CC)[C@@H](C)O (stereo partly specified) ({Hexanoyl(4ξ-Me)}-[dN][dY][dW][dOrn][Orn]G[dA]WTIGS-NH2) | > 32 µg/mL | > 32 µg/mL | 16 µg/mL (≈ 10.7 µM) | 32 µg/mL (≈ 21.4 µM) | > 32 µg/mL | > 32 µg/mL | –
7 | CCC(C)CCC(=O)N[C@H](CC(N)=O)C(=O)N[C@H](Cc1ccc(O)cc1)C(=O)N[C@H](Cc1c[nH]c2ccccc12)C(=O)N[C@H](CCCN)C(=O)N[C@@H](CCCN)C(=O)NCC(=O)N[C@H](CCCN)C(=O)N[C@@H](C)C(=O)N[C@H](C(=O)N[C@H](C(=O)NCC(=O)N[C@@H](CO)C(N)=O)[C@@H](C)CC)[C@@H](C)O (stereo partly specified) ({Hexanoyl(4ξ-Me)}-[dN][dY][dW][dOrn][Orn]G[dOrn]ATIGS-NH2) | > 32 µg/mL | > 32 µg/mL | > 32 µg/mL | 32 µg/mL (≈ 22.5 µM) | > 32 µg/mL | > 32 µg/mL | –
8 | CCC(C)CCC(=O)N[C@H](CC(N)=O)C(=O)N[C@H](Cc1ccc(O)cc1)C(=O)N[C@H](Cc1c[nH]c2ccccc12)C(=O)N[C@H](CCCN)C(=O)N[C@@H](CCCN)C(=O)NCC(=O)N[C@H](CCCN)C(=O)N[C@@H](Cc1c[nH]c2ccccc12)C(=O)N[C@@H](C)C(=O)N[C@H](C(=O)NCC(=O)N[C@@H](CO)C(N)=O)[C@@H](C)CC (stereo partly specified) ({Hexanoyl(4ξ-Me)}-[dN][dY][dW][dOrn][Orn]G[dOrn]WAIGS-NH2) | 8 µg/mL (≈ 5.31 µM) | 16 µg/mL (≈ 10.6 µM) | 16 µg/mL (≈ 10.6 µM) | 4 µg/mL (≈ 2.65 µM) | > 32 µg/mL | 16 µg/mL (≈ 10.6 µM) | –
9 | CCC(C)CCC(=O)N[C@H](CC(N)=O)C(=O)N[C@H](Cc1ccc(O)cc1)C(=O)N[C@H](Cc1c[nH]c2ccccc12)C(=O)N[C@H](CCCN)C(=O)N[C@@H](CCCN)C(=O)NCC(=O)N[C@H](CCCN)C(=O)N[C@@H](Cc1c[nH]c2ccccc12)C(=O)N[C@@H](CC(=O)O)C(=O)N[C@H](C(=O)NCC(N)=O)[C@@H](C)CC (stereo partly specified) ({Hexanoyl(4ξ-Me)}-[dN][dY][dW][dOrn][Orn]G[dOrn]WDIG-NH2) | > 32 µg/mL | – | – | – | – | > 32 µg/mL | –
10 | CCC(C)CCC(=O)N[C@H](CC(N)=O)C(=O)N[C@H](Cc1ccc(O)cc1)C(=O)N[C@H](Cc1c[nH]c2ccccc12)C(=O)N[C@H](CCCN)C(=O)N[C@@H](CCCN)C(=O)NCC(=O)N[C@H](CCCN)C(=O)N[C@@H](Cc1c[nH]c2ccccc12)C(=O)N[C@@H](CO)C(=O)N[C@H](C(=O)NCC(N)=O)[C@@H](C)CC (stereo partly specified) ({Hexanoyl(4ξ-Me)}-[dN][dY][dW][dOrn][Orn]G[dOrn]WSIG-NH2) | 4 µg/mL (≈ 2.79 µM) | 4 µg/mL (≈ 2.79 µM) | 8 µg/mL (≈ 5.57 µM) | 2 µg/mL (≈ 1.39 µM) | > 32 µg/mL | 8 µg/mL (≈ 5.57 µM) | –
11 | CCC(C)CCC(=O)N[C@H](CC(N)=O)C(=O)N[C@H](Cc1ccc(O)cc1)C(=O)N[C@H](Cc1c[nH]c2ccccc12)C(=O)N[C@H](CCCN)C(=O)N[C@@H](CCCN)C(=O)NCC(=O)N[C@H](CCCN)C(=O)N[C@@H](Cc1c[nH]c2ccccc12)C(=O)N[C@H](C(=O)N[C@@H](C)C(=O)NCC(=O)N[C@@H](CO)C(N)=O)[C@@H](C)O (stereo partly specified) ({Hexanoyl(4ξ-Me)}-[dN][dY][dW][dOrn][Orn]G[dOrn]WTAGS-NH2) | > 32 µg/mL | > 32 µg/mL | > 32 µg/mL | 16 µg/mL (≈ 10.7 µM) | > 32 µg/mL | > 32 µg/mL | –
12 | CCC(C)CCC(=O)N[C@H](CC(N)=O)C(=O)N[C@H](Cc1ccc(O)cc1)C(=O)N[C@H](Cc1c[nH]c2ccccc12)C(=O)N[C@H](CCCN)C(=O)N[C@@H](CCCN)C(=O)NCC(=O)N[C@H](CCCN)C(=O)N[C@@H](Cc1c[nH]c2ccccc12)C(=O)N[C@H](C(=O)N[C@H](C(=O)N[C@@H](C)C(=O)N[C@@H](CO)C(N)=O)[C@@H](C)CC)[C@@H](C)O (stereo partly specified) ({Hexanoyl(4ξ-Me)}-[dN][dY][dW][dOrn][Orn]G[dOrn]WTIAS-NH2) | 32 µg/mL (≈ 20.6 µM) | > 32 µg/mL | 32 µg/mL (≈ 20.6 µM) | 16 µg/mL (≈ 10.3 µM) | > 32 µg/mL | 32 µg/mL (≈ 20.6 µM) | –
13 | CC[C@H](C)[C@H](NC(=O)[C@@H](NC(=O)[C@H](Cc1c[nH]c2ccccc12)NC(=O)[C@@H](CCCN)NC(=O)CNC(=O)[C@H](C)NC(=O)[C@@H](CCCN)NC(=O)[C@@H](Cc1c[nH]c2ccccc12)NC(=O)[C@@H](Cc1ccc(O)cc1)NC(=O)[C@@H](CO)NC(=O)CCCCCC(C)C)[C@@H](C)O)C(=O)N[C@@H](CC(N)=O)C(=O)NCC(=O)NCC(N)=O ({Octanoyl(7-Me)}-[dS][dY][dW][dOrn]AG[dOrn]WTINGG-NH2) | – | – | – | – | – | > 32 µg/mL | –
14 | CC[C@H](C)[C@H](NC(=O)[C@H](CN)NC(=O)[C@H](Cc1c[nH]c2ccccc12)NC(=O)[C@@H](CCCN)NC(=O)CNC(=O)[C@H](CCCN)NC(=O)[C@@H](CCCN)NC(=O)[C@@H](Cc1c[nH]c2ccccc12)NC(=O)[C@@H](Cc1ccc(O)cc1)NC(=O)[C@@H](CO)NC(=O)CCCCCC(C)C)C(=O)N[C@@H](CC(N)=O)C(=O)NCC(=O)NCC(N)=O ({Octanoyl(7-Me)}-[dS][dY][dW][dOrn][Orn]G[dOrn]W[Dap]INGG-NH2) | – | – | – | 18 µg/mL (≈ 11.2 µM) | – | – | < 0.1%
